From PubChem BioAssay
ROMK mod = ROMK potassium channel modulators, primary screen, cell-based, thallium flux, MLSMR library | AID 1918, 2009 | B-score at 10 µM | Tet-inducible ROMK, thallium flux fluorescence; actives lie on both sides | ATP-sensitive inward rectifier potassium channel 1 (Homo sapiens), P48048 | 2% of 130,000 active;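 active = signal ratio slope over the read window, or its plate-corrected B-score, at least 3 SD from the plate mean, either direction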;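 note: B-score of the F/F0 ratio slope over 7 to 12 s after thallium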
PMI act satM6P = human PMI activators, high substrate, primary screen, biochemical, fluorescence intensity, near-saturating mannose 6-phosphate. coupled PMI enzyme assay, resazurin fluorescence, 20 min; active compounds read high; 1 = untreated enzyme, 0 = substrate-free blank. activation factor at 20 µM. 0.34% of 190,000 active. Mannose-6-phosphate isomerase (Homo sapiens), P34949;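 active = activation factor of 2 or more at 20 µM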
Target sequence (P34949 whole entry, looked up): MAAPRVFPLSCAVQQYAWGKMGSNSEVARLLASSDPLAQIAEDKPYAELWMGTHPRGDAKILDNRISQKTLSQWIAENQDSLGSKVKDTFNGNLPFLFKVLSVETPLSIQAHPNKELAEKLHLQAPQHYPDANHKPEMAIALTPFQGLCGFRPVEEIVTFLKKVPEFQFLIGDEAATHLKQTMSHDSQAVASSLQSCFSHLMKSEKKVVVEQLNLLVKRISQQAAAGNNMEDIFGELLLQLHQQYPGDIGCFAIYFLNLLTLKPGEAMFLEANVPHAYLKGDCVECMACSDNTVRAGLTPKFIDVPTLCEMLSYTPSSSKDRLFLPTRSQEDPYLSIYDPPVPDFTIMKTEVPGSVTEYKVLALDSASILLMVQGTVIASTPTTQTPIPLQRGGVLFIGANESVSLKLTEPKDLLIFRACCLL
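assay system = human phosphomannose isomerase with PGI, G6PDH, diaphorase coupling enzymes | quantity = 15 ng/mL PMI | incubation = enzyme reaction with compound 20 min at room temperature | medium = HEPES pH 7.4 buffer with MgCl2 and Tween-20 | compound dosing = one concentration, 20 µM, in 1% DMSO | measured by = Diaphorase-driven resazurin-to-resorufin fluorescence, excitation 544, emission 590 nm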
Diaph inh CS = diaphorase inhibitors and chemical oxidizers, primary screen, counter-screen for diaphorase-coupled primary assays, biochemical, uHTS, resorufin fluorescence; diaphorase resazurin-to-resorufin fluorescence, NADH, 16 min; bacterial (C. kluyveri) enzyme, not human; inhibition, % at 20 µM; 0.69% of 190,000 active; AID 1217, 2008;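 active = primary screen inhibition at 20 µM above a set limit, cut at about 50% in these data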
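Test system: bacterial diaphorase enzyme (C. kluyveri); Quantity: 0.14 U/mL diaphorase, enzyme working solution; Times: reaction incubation of 16 min at room temperature; Measured by: fluorescence of resorufin formed from resazurin, Ex 544/Em 590 nm; Benchmarks: positive control minus NADH, DMSO neutral control.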
PMI act = activators of human PMI, primary screen, biochemical, fluorescence intensity, near-Km mannose 6-phosphate; Mannose-6-phosphate isomerase (Homo sapiens), P34949; purified human PMI, coupled resazurin fluorescence, 20 min; active compounds read high; 1 = vehicle control, 0 substrate-free wells; activation factor at 20 µM; 0.005% of 190,000 active; AID 1214, 2008;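 active = activation factor of 2 or more at 20 µM, relative to plate controls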
G6PDH counter = L. mesenteroides G6PDH inhibitors, counter-screen for G6PDH-coupled screening assays, biochemical, Leuconostoc mesenteroides enzyme. glucose-6-phosphate dehydrogenase [Leuconostoc mesenteroides]. Purified L. mesenteroides G6PDH, diaphorase/resazurin coupled fluorescence, 45 min. inhibition, % at 5 µM. 0.12% of 200,000 active. AID 1020, 2008; in the data active = inhibition above about 50%
Diaphorase act = compounds boosting diaphorase resazurin reduction – biochemical, uHTS, resorufin fluorescence, counter-screen for diaphorase-coupled primary assays, primary screen; Diaphorase/resazurin coupled assay, 16 min; active compounds read high; 1 = vehicle wells, 0 = NADH-free wells; activation factor at 20 µM; 0.005% of 190,000 active;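 active = diaphorase activity raised at least twofold by the compound at 20 µM; inactive = activation factor below 2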
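Test system: Clostridium kluyveri diaphorase, purified enzyme; input: enzyme 0.07 U/mL final; buffer or medium: 50 mM HEPES pH 7.4 with 4.542 mM MgCl2, 0.005% Tween 20; also added: 0.114 mM NADH and 0.1 mM resazurin, final amounts; schedule: 16 min enzyme reaction, ambient temperature; technique: fluorescence of resorufin, 544 nm excitation, 590 nm emission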
ROMK hit retest = ROMK channel modulator hit retest, confirmation, cell-based, thallium flux, duplicate, resupplied hits | shares compounds with ROMK mod | fluorescence ratio; active compounds read low | normalized thallium flux (F/F0 slope) at 10 µM | 54% of 3,000 active | AID 1917, 2009;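 active = Flux at 10 µM at least 3 SD below or above vehicle control mean in one or both replicates; inconclusive = no clear call, values can overlap the other calls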
Large screens that a line does not name were inactive (follow-up assays come after a bar, where shown). Hits are enriched below; roughly 2.2% of the tested compounds scored in any of these assays.

Cc1ccc(S(=O)(=O)Nc2ccccn2)cc1[N+](=O)[O-]	ROMK mod -5.85 | ROMK hit retest inactive
Cc1ccc(Nc2ccc(N3CCN(c4ccc([N+](=O)[O-])cc4)CC3)nn2)cc1	none
Cc1nc2ccccc2c2c1C(=O)NC2=O	none (no result: PMI act satM6P, Diaph inh CS, PMI act, G6PDH counter, Diaphorase act)
Cc1ccc2nc(N3CCN(S(=O)(=O)c4ccc5c(c4)OCCO5)CC3)c(C#N)cc2c1	none (no result: ROMK mod)
CCn1c2ccccc2c2cc(CNCc3ccc(OC)cc3OC)ccc21	ROMK mod -5.11 | ROMK hit retest 0.0459
CCCCCCCC[n+]1cccc2c3ccccc3ccc21	none (no result: ROMK mod) | ROMK hit retest 0.052
COc1cccc(-n2nnnc2S(C)(=O)=O)c1	ROMK mod -3.5 | ROMK hit retest 0.063
O=C(c1ccccc1F)N1CCN(c2ccc([N+](=O)[O-])c(N3CCOCC3)c2)CC1	none
O=c1oc2ccccc2cc1-c1ccc(O)cc1	none
CCN(CC)S(=O)(=O)c1ccc(O)c(C(=O)OCC(=O)Nc2ccc(OC(F)(F)F)cc2)c1	none
COc1ccc(N=C2S/C(=C\c3ccc(N4CCOCC4)o3)C(=O)N2CCc2c[nH]c3ccccc23)cc1	none (no result: ROMK mod) | ROMK hit retest 0.058
COc1ccc(-n2c(C(C)n3nc(C)c([N+](=O)[O-])c3C)n[nH]c2=S)cc1 (centres undefined)	none (no result: ROMK mod)
O=C1CCCC(O)=C1C(C#Cc1ccccc1)C1=C(O)CCCC1=O	ROMK mod -3.76 | ROMK hit retest 0.0626
Nc1ccc(S(=O)(=O)Nc2ccc(Cl)nn2)cc1	none (no result: PMI act satM6P, Diaph inh CS, PMI act, G6PDH counter, Diaphorase act)
O=C(c1ccccc1O)N1N=C(c2ccccc2)CC1(O)C(F)(F)F (centres undefined)	none
Cc1ccc(OCCOC(=O)CCc2nc3ccccc3c(=O)[nH]2)cc1	none
CN(C)C(=O)C1C2NC(=S)N(c3cccc(Cl)c3)C1(C)Oc1ccc(Cl)cc12 (centres undefined)	none
CC(=O)/C(=C/c1ccccc1)C(=O)Nc1ccccc1C	ROMK mod -3.55 | ROMK hit retest 0.0484
Cc1cccc(C)c1NC(=O)CN1C(=O)N(C)Cc2ccccc21	none
O=C(NCCC1=CCCCC1)C(=O)NCc1ccccc1	ROMK mod 1.17 | ROMK hit retest inactive
CCCOc1cc(C)c(S(=O)(=O)NC2CC(C)(C)NC(C)(C)C2)cc1C	ROMK mod -4.41 | ROMK hit retest 0.0624
O=C(NCCN1CCOCC1)c1ccc(=O)n(Cc2ccc(Cl)cc2)c1	none
O=C(NC(=S)Nc1ccccc1F)c1ccc(Br)o1	none (no result: ROMK mod) | ROMK hit retest 0.14
COc1ccccc1/C=C(\C#N)C(=O)Nc1ccc(S(N)(=O)=O)cc1	ROMK mod -3.3 | ROMK hit retest 0.061
O=C(Nc1ccc(S(=O)(=O)Nc2ccccc2)cc1)c1ccc(CN2CCOCC2)cc1	none
COc1ccccc1-n1c(SCC(=O)N2CCc3ccccc32)nc2c(c1=O)SCC2	none (no result: ROMK mod) | ROMK hit retest 0.058
O=C(CCCN1C(=O)c2ccccc2C1=O)NC1CCCCCC1	ROMK mod 1.2 | ROMK hit retest inactive
COc1cc(/C=C(\C#N)C(N)=O)ccc1OS(=O)(=O)c1ccc(C)cc1	none (no result: ROMK mod) | ROMK hit retest 0.0415
